Compound activity: PubChem BioAssay, several laboratories
Lmaj promast: reduces viability of Leishmania major promastigotes; resazurin fluorescence viability; inhibition, % at 10 µM; hit rate 9% among 200,000; in the data active = inhibition above about 50%;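 also: promastigotes grown with compound for 44 hours at 28 °C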
S1P4 antag: human S1P4 receptor antagonism; O95977; S1P4-expressing cells, antagonist mode, reporter read-out; inhibition, % at 4.98 µM; hit rate 0.26% among 220,000; AID 1510; in the data active = inhibition above about 29%
S1P4 agonist: human S1P4 receptor agonism. S1P4-expressing cell line, agonist reporter assay. activation, % at 4.98 µM. hit rate 0.35% among 220,000. AID 1509; in the data active = activation above about 11%
Mdm2 ligase inh: inhibitors of human Mdm2 E3 ubiquitin ligase; Q00987; hit rate 0.11% among 210,000; cell-based MDM2 ubiquitination luciferase reporter, 2 h; 0 = plate control, 100 = twice control, blank-subtracted; signal enhancement, % at 5 µM; AID 1230;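 active = signal enhancement of 30% or more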;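 also: luminescence tracks abundance of the self-degrading MDM2-luciferase fusion protein; higher signal means inhibition of MDM2 E3 ligase activity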
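Material: Stable MDM2–luciferase fusion reporter cells | Amount: 2000 cells seeded into each well | Dosing: One concentration, 5 µM, with 0.2% DMSO | Incubation: 4 h cell settling then 2 h compound exposure, 37 °C | Measured by: Luciferase luminescence | Read-out basis: % enhancement relative to plate controls after blank subtraction | Benchmarks: Control and blank well means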
S1P3 antag: S1P3 (human) receptor antagonism. Q99500. CHO S1P3 NFAT-BLA reporter, FRET fluorescence, antagonist mode. inhibition, % at 4.98 µM. hit rate 0.27% among 170,000. AID 485;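 active = inhibition above the plate cutoff, the mean inhibition of test wells on that plate plus 3 SD, cut at about 28% in these data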;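 also: cells challenged with S1P at its EC80 of 0.8 µM; blue over green emission ratio from cleaved BLA substrate after 4 h stimulation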
Target sequence (Q99500 whole entry, looked up): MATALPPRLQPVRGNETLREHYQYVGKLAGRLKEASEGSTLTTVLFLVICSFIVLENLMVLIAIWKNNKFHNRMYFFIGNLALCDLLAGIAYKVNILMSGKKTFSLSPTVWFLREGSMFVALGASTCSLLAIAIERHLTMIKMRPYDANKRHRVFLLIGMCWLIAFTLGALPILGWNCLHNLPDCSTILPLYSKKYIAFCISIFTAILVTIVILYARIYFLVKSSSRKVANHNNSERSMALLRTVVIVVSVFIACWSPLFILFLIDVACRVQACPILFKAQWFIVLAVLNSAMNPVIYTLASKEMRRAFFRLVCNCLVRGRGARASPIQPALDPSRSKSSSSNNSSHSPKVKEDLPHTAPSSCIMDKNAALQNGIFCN
Of the large screens only hits and unclear results are named; the others gave an inactive call. This excerpt belongs to a sample that is enriched for hits.

Fc1ccccc1-c1csc(=Nc2cccnc2)n1CC1CCCO1 (stereo unspecified)	none
CC(C)c1ccc(C(=O)N2CCN(CCO)CC2)cc1	none (no result: S1P3 antag)
CN(C(=O)c1ccco1)c1nc2c(s1)CCCC2	none (no result: S1P3 antag)
CCOC(=O)c1csc(Nc2nc3ccc(F)cc3s2)n1	Lmaj promast 95
OCC1(CCc2ccccc2)CCN(Cc2ccc(OC(F)F)cc2)CC1	Lmaj promast 82 (no result: Mdm2 ligase inh)
O=C(C1CC1)N1CCc2cc(Br)cc(S(=O)(=O)NCCCN3CCCC3)c21	Lmaj promast 99.2 (no result: S1P3 antag)
CN(CCN1CCOCC1)Cc1nc(-c2cccs2)no1	Lmaj promast 73
OCCN1CCN(CC(O)COc2ccc(Cl)cc2)CC1 (stereo unspecified)	Lmaj promast 74 (no result: S1P3 antag)
COc1cc(C(=O)Oc2ccccc2/C=N/NC(=O)c2ccc(Cl)cc2)cc(OC)c1OC	Lmaj promast 93
COc1cccc2c1C(CO)N1C(C#N)C3CC(C(=O)O)C(C1C2)N3C (stereo unspecified)	S1P4 antag 94 (no result: Lmaj promast)
Cc1ccc(/C=N/OC(=O)c2nn(C)cc2Cl)cc1	none
O=C(Nc1ccc2c(c1)OCO2)C(c1ccc(Cl)cc1)N1CCN(C(=O)c2ccco2)CC1 (stereo unspecified)	Lmaj promast 50
COc1ccc(C(=O)NC(=S)N(Cc2ccccc2)Cc2ccccc2)cc1	Lmaj promast 89.8 (no result: S1P3 antag)
Cc1cc(SCC(=O)N/N=C/c2ccc(O)cc2O)c(C)cc1Br	Lmaj promast 100 (no result: S1P3 antag)
CCOC(=O)CNC(c1ccccc1)c1cc(Br)ccc1NC(=O)CCN1CCOCC1 (stereo unspecified)	Lmaj promast 98
COc1cc(C(=O)OCc2ccc(C)cc2)cc(NC(=O)c2cccs2)c1OC	Lmaj promast 55
Cc1nn(-c2ccccn2)c2c1C(c1c(F)cccc1Cl)C1=C(N2)c2ccccc2C1=O (stereo unspecified)	none
CCc1ccccc1NC(=S)NC1CC2CCC(C1)N2Cc1ccco1 (stereo unspecified)	Lmaj promast 71 (no result: S1P3 antag)
Clc1ccc(C2=Nn3c(nnc3-c3cc(-c4ccccc4)n[nH]3)SC2)cc1	none (no result: S1P3 antag)
Cc1cccn2c(=O)c(C=O)c(NCc3ccccc3)nc12	none (no result: Lmaj promast)
CCCCOc1ccc(CSCCN=C(N)N)cc1	Lmaj promast 97
O=C(Nc1cc(Sc2nc3ccccc3s2)cc([N+](=O)[O-])c1)c1cccc(F)c1F	Lmaj promast 73.2
COc1cccc(CN(C)c2nc(-c3cccs3)nc3ccccc23)c1	Lmaj promast 92
CC(=O)N/C(=C/c1ccc(OS(=O)(=O)c2ccc(C)cc2)cc1)C(=O)Nc1ccc(C(=O)O)cc1	none (no result: Lmaj promast)
O=C(Nc1ccccc1)c1ccc(=O)n(Cc2ccc(F)c(F)c2)c1	none
Clc1ccc(COc2ccccc2CNCc2cccnc2)cc1	Lmaj promast 99 (no result: S1P3 antag)
CCOC(=O)N1CCC(NC(=O)C2CCN(C(=O)c3cc4oc(C)cc4n3Cc3c(F)cccc3Cl)CC2)CC1	Lmaj promast 75
CN1CCN(C(=O)c2ccc(Cl)c(S(=O)(=O)N3CCCCC3)c2)CC1	none
O=C(NC1(C(F)(F)F)NC(=O)N(c2ccccc2)C1=O)c1cccs1 (stereo unspecified)	Lmaj promast 57
COc1ccc(NC(=S)N2CCN(CCN=CC3=C(O)CC(c4ccccc4)CC3=O)CC2)cc1 (stereo unspecified)	Lmaj promast 53
CC(=O)NC(NC(=S)Nc1ccc(N=Nc2ccccc2)cc1)C(Cl)(Cl)Cl (stereo unspecified)	Lmaj promast 64 (no result: S1P3 antag)
Cc1cccc(OCC(=O)O/N=C(\N)Cc2ccc(Cl)cc2)c1	none (no result: S1P3 antag)
Cc1cc(C)c2cc(CN(CCO)C(=O)NC3CCCCC3)c(=O)[nH]c2c1	none (no result: Lmaj promast)
OC(CNCc1ccccc1)COCc1ccc(Cl)cc1 (stereo unspecified)	Lmaj promast 84
CCC(=O)Nc1cccc(C(=O)/C=C/c2cc(Br)ccc2OC)c1	Lmaj promast 100 (no result: S1P3 antag)
CCOc1ccccc1N1CCN(S(=O)(=O)c2ccc3c4c(cccc24)C(=O)N3)CC1	Lmaj promast 74
COc1ccc(-c2[nH]n(-c3ccc([N+](=O)[O-])cc3)c(=O)c2C=NCCN2CCNCC2)cc1	none
CC(C)NC(=O)c1cc(-c2ccco2)nn1-c1ccc(Cl)cc1	Lmaj promast 50 (no result: S1P3 antag)
COc1ccc(N(CC(=O)Nc2ccc(OC)cc2OC)S(=O)(=O)c2ccccc2)cc1	none
FC(F)Oc1ccccc1/C=N/n1cnc2ccccc21	none
CC[n+]1c(/C=C/c2ccc(N(C)C)cc2)ccc2ccccc21	Lmaj promast 100
O=C(Nc1ccc(S(=O)(=O)N2CCOCC2)cc1)c1ccco1	none
CCCC(=O)NC(Nc1ccccc1F)C(Cl)(Cl)Cl (stereo unspecified)	none (no result: S1P3 antag)
Cc1cc(Nc2ccc3c(c2)OCCO3)c2cc(Cl)ccc2n1	Lmaj promast 100
Cc1ccccc1COCCN1CCN(S(=O)(=O)c2ccccc2)CCC1=O	none (no result: Lmaj promast, S1P4 antag, S1P4 agonist, S1P3 antag)
Cc1ccc2c(Cl)cc(Cl)c(OCC(=O)Nc3cccc(S(=O)(=O)N(C)C)c3)c2n1	none
O=C(c1cccs1)N1CCN(Cc2ccccc2[N+](=O)[O-])CC1	Lmaj promast 76
COc1ccc(S(=O)(=O)N2CCN(c3ccc4nnc(-c5ccc(F)cc5)n4n3)CC2)cc1	Lmaj promast 99
CCc1ccccc1NC(=O)N1C2CCCC1CC(NC(=O)C(C)(C)C)C2 (stereo unspecified)	S1P3 antag 63
CCOc1cccc2sc(Nc3nc4ccc(NC(C)=O)cc4s3)nc12	Lmaj promast 80
COc1cccc(C2C3=C(CCCC3=O)Nc3nc4ccccc4n32)c1OC (stereo unspecified)	none (no result: Lmaj promast, S1P4 antag, S1P4 agonist, Mdm2 ligase inh)
Cc1cc(NC(=O)C23CC4CC(C2)CC(n2cnc([N+](=O)[O-])n2)(C4)C3)no1	Lmaj promast 51
Cc1csc2c(SCC(=O)NNC(=O)C(Cl)Cl)ncnc12	none (no result: Lmaj promast)
CCN(CCCNC(=O)C1CCN(S(=O)(=O)c2cnc[nH]2)CC1)c1cccc(C)c1	none
CC1CCc2c(sc(NC(=O)CSc3ncnc4c3cnn4-c3ccccc3Cl)c2C#N)C1 (stereo unspecified)	none (no result: S1P3 antag)
CCN1CCN(c2nc(N)c([N+](=O)[O-])c(Nc3ccc(C)c(C)c3)n2)CC1	Lmaj promast 60.0
Cc1nc2cc(-c3ccccc3)nn2c(C)c1CCC(=O)NC(C)c1ccc2c(c1)OCCO2 (stereo unspecified)	Lmaj promast 95.4 (no result: Mdm2 ligase inh)
CC(=O)N1CCc2ccc(S(=O)(=O)N3CCN(C)CC3)cc21	Lmaj promast 52.6
NS(=O)(=O)c1ccc(Nc2ncccc2[N+](=O)[O-])cc1	Lmaj promast 75 (no result: S1P3 antag)
COc1ccc(OC)c(S(=O)(=O)NCc2csc(-c3ccccc3)n2)c1	Lmaj promast 78
O=C(Nc1ccccc1C(F)(F)F)c1ncn[nH]1	none (no result: Lmaj promast, Mdm2 ligase inh)
